SUMO1-SIM PPI = alters human SUMO1 binding to SIM partners. P63165. SUMO1 binding to a labelled peptide, TR-FRET, 1 h. inhibition, % at 20 µM. hit rate 0.33% among 360,000. AID 602429; in the data active means inhibition above about 37%
Target sequence (P63165 whole entry, looked up): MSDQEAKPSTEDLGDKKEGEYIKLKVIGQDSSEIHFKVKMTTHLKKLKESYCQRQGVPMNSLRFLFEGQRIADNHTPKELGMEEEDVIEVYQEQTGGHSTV
LMPTP inh = blocks human LMPTP phosphatase | recombinant LMPTP-A, OMFP fluorogenic substrate, fluorescence intensity | P24666 | inhibition, % at 20 µM | hit rate 0.22% among 360,000 | AID 651560;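 active means compounds that cut the enzyme signal by at least half of the control window in the single-dose screen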;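 further: plate controls were DMSO wells with enzyme plus substrate for no effect and substrate without enzyme for full effect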
Target sequence (P24666 whole entry, looked up): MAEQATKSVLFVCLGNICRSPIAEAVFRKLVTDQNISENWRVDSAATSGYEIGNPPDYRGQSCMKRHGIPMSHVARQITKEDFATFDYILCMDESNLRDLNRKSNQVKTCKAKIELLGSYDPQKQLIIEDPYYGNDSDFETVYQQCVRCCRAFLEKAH
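Test system: LMPTP-A, protein tyrosine phosphatase of low molecular weight; Input: 0.625 nM enzyme; Incubation: 50 min dark incubation at room temperature; Signal: endpoint fluorescence intensity from OMFP dephosphorylation; Read-out basis: % inhibition versus control wells.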
STEP inh = STEP (human) phosphatase inhibition | P54829 | recombinant STEP, OMFP fluorogenic substrate, fluorescence | inhibition, % at 20 µM | hit rate 0.25% among 360,000;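 active means inhibition at 20 µM, scaled per plate between control wells, above about 37%, limit read from the data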;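 further: 0% = DMSO with enzyme and substrate and 100% = substrate only without enzyme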
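Assay system: isolated STEP enzyme. Buffer or medium: pH 6.0 Bis-Tris with DTT and Tween 20. Also added: fluorogenic phosphatase substrate OMFP at 25 µM final. Dosing: 20 µM, 1% DMSO. Timing: 20 min reaction, room temperature, in the dark. Measured by: fluorescence intensity, excitation 480 nm, emission 540 nm. Evaluation: normalized % inhibition.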
Pemphigus Ab inh = inhibitors of pemphigus antibody binding to human desmoglein-3. AID 588358. binding (percent of control), % at 10 µM. DSG3-coupled beads, scFv-anti-DSG3-GFP binding, flow cytometry; stronger effect = lower value. hit rate 0.48% among 310,000. P32926;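 active means binding more than 3 SD below its plate's average and above zero; inconclusive means below that plate limit but binding exactly zero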
Scp1 inh = blocks human Scp-1 phosphatase activity. Q9GZU7. Recombinant Scp1, phosphopeptide, malachite green phosphate absorbance. inhibition, % at 20 µM. hit rate 0.88% among 340,000;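 active means inhibition above about 50% at 20 µM, limit read from the data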;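 further: plate controls were DMSO wells with enzyme for no effect and wells lacking enzyme for full effect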
Target sequence (Q9GZU7 76-261 limits assumed): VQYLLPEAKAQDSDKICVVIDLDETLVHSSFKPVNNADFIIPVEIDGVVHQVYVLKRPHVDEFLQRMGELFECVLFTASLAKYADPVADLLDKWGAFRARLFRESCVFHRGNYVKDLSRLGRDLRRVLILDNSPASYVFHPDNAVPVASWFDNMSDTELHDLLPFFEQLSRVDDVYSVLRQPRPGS
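Assay system: SCP-1 catalytic fragment, aa 76-261 | Buffer or medium: Tris acetate buffer pH 5.5 with MgCl2 and Tween-20 | Compound: One concentration, 20 µM, with 1.0% DMSO | Also added: Phospho 17-mer peptide substrate | Signal: Absorbance at 630 nm | Incubation: 45 min enzyme reaction at room temperature | Measure: % inhibition of SCP-1 phosphate liberation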
Scp1 confirm = confirmation of human Scp-1 phosphatase inhibitors; recombinant SCP-1 catalytic domain, phosphate release, malachite green absorbance; hit rate 61% among 2,500; inhibition, % at 20 µM; shares compounds with Scp1 inh;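 further: plate controls were DMSO with enzyme for no effect and buffer wells lacking enzyme for full effect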
MG interference = colorimetric interference in Scp-1 counter-screen | 2,500 tested, under 10 active | AID 540313 | apparent inhibition (interference), % at 20 µM | Colorimetric interference counterscreen, malachite green absorbance 630 nm | shares compounds with Scp1 inh;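 further: compounds added after enzyme reaction finished so only phosphate colour detection is probed; plate controls were DMSO wells with completed Scp-1 reaction for no effect and substrate wells lacking enzyme for full effect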
* = called active by the depositor; ? = inconclusive; nt = no result shown. Most compounds without a hit are left out; they make up all but 1.7% or so of the library.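 How the source made its calls, unless noted: active means inhibition of at least 30% at 20 µM; inactive means the rest.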

SMILES	SUMO1-SIM PPI	LMPTP inh	STEP inh	Pemphigus Ab inh	Scp1 inh	others
Cc1ccc2c(c1)C(=O)N(CCCCO)C2=O	8.2	-1.4	-3.4	69.4*	4.0
COc1ccc(-c2[nH]c(-c3ccc(Cl)cc3)nc2SCC(=O)Nc2nccs2)cc1	-0.7	3.1	-1.9	72.5*	-11.2
Cc1cc(C)cc(OCCn2nnc3ccccc32)c1	4.2	1.4	-1.2	96.0	61.5*	Scp1 confirm=-12.6;MG interference=-16.2
O=C(COc1ncnc2sccc12)NC1CCCc2ccccc21 (stereo not given)	-0.4	-1.6	-1.1	105.8	7.1
C[C@H](CO)N1C[C@H](C)[C@@H](CN(C)Cc2ccc(Oc3ccccc3)cc2)Oc2c(NS(=O)(=O)c3cn(C)cn3)cccc2C1=O	3.9	-0.2	0.2	100.5	50.1*	Scp1 confirm=-4.9;MG interference=-9.8
CCc1cc(-c2n[nH]c(C)c2Oc2ccc(C(C)C)cc2)c(O)cc1O	0.1	2.5	-1.9	102.2	-6.6
CC(=O)c1ccc(N/N=C(/C(N)=O)C2=NC(C)(C)Cc3ccccc32)cc1	-4.8	-0.9	-1.4	117.8	-7.4
C[C@H](CO)N1C[C@H](C)[C@@H](CN(C)Cc2ccc(C(=O)O)cc2)Oc2c(NS(=O)(=O)c3cn(C)cn3)cccc2C1=O	3.4	-1.9	-1.5	99.0	61.6*	Scp1 confirm=4.8;MG interference=-4.0
Cc1ccc(NC(=O)CN2C(=O)S/C(=C/c3ccc(O)c([N+](=O)[O-])c3)C2=O)cc1C	2.9	79.7*	23.9	102.0	76.0*
CN(C)C(=O)c1ccc(OCC(F)(F)F)nc1	-1.2	-0.8	-1.8	97.0	79.2*	Scp1 confirm=-9.3;MG interference=-14.7
CC(=O)Nc1ccc2c(c1)C(C)(C)C(C)N2C (stereo not given)	nt	nt	nt	nt	82.0*	Scp1 confirm=-5.6;MG interference=-11.5
COC(=O)c1nnn(-c2nonc2N)c1CSc1nnc(C)s1	0.0	-1.1	-2.1	101.1	50.9*	Scp1 confirm=5.4;MG interference=-1.0
O=S(=O)(c1ccc(N2CCOCC2)c(Cl)c1)N1CCOCC1	7.2	-0.9	-0.5	nt	-0.6
Cc1cc(C)c2nc3sc(=Cc4ccc(-c5ccccc5C(=O)O)o4)c(=O)n3c2c1	61.8*	51.9*	25.4	nt	nt
CCOC(=O)N1CCN(C(=O)CSc2ncnc3ccccc23)CC1	-2.7	-1.3	-3.4	96.9	53.6*	Scp1 confirm=-26.6;MG interference=-18.0
O=C(Nc1cccc(C(F)(F)F)c1)c1cc2ncc(Br)cn2n1	0.5	10.2	31.6	94.5	7.4
COC(=O)c1ccc(NS(=O)(=O)c2cc(-c3cc(C)no3)ccc2OC)cc1	6.6	0.9	2.1	nt	-5.1
CC(C(=O)NC1C(=O)N2C(C(=O)O)=C(CSc3nnnn3C)CSC12)n1cc(Cl)cn1 (stereo not given)	7.0	0.1	4.0	90.8	26.6
CCN(CC)S(=O)(=O)c1ccc(C)c(NC(=O)COC(=O)c2ccc(C)c(S(=O)(=O)N3CCOCC3)c2)c1	-0.2	2.4	4.1	104.2	-11.2
CCC(C)C1Nc2ccc(C(=O)NCCc3ccc(OC)c(OC)c3)cc2NC1=O (stereo not given)	-2.3	-2.8	1.8	102.1	-4.8	Scp1 confirm=-8.4;MG interference=-6.5
COc1ccc(/C=C/C(=O)NC(=S)Nc2cc3oc4ccccc4c3cc2OC)cc1	4.6	0.6	0.4	89.7	0.7
CCOC(=O)c1c(NC(=O)COC)sc(C)c1C	-0.9	0.5	1.5	104.0	-3.4
CCCOc1ccc(CNC(=O)CCC(=O)n2ncc3cc(C)ccc32)cc1	-0.2	0.1	16.3	97.0	-6.5
CCC1(c2ccc(F)cc2)NC(=O)N(CC(=O)NCC(=O)Nc2cccc(C)c2C)C1=O (stereo not given)	1.5	0.2	0.3	99.2	-2.8	Scp1 confirm=-15.1;MG interference=-10.9
CC(C(=O)Nc1cc([N+](=O)[O-])ccc1Cl)N1CCN(c2ccc(O)cc2)CC1 (stereo not given)	-13.6	2.9	-4.6	91.2	57.0*	Scp1 confirm=26.2;MG interference=-4.3
SMILES	SUMO1-SIM PPI	LMPTP inh	STEP inh	Pemphigus Ab inh	Scp1 inh	others
O=C(Cn1c2ccccc2c2nc3n(c(=O)c21)CCS3)Nc1ccccc1C(F)(F)F	-0.8	0.0	-0.8	92.8*	6.3
CC(C)Cn1c(-c2cccnc2)nc2c1c(=O)[nH]c(=O)n2CC(C)C	2.6	-0.1	-0.5	92.4	-0.5
CCOc1ccc(CCNC(=O)/C=C/c2ccco2)cc1OCC	-11.9	-1.6	0.8	98.2	67.3*	Scp1 confirm=-9.0;MG interference=-20.8
COc1ccc(NC(=O)CCS(=O)(=O)c2ccc3nc(C)sc3c2)cc1OC	4.1	-1.9	-3.9	104.9	13.4
Cn1c(C(C(=O)NCC2CCCO2)N(C(=O)Cn2nnc3ccccc32)C2CCCCC2)nc2ccccc21 (stereo not given)	2.9	-0.3	-3.0	98.8	68.0*	Scp1 confirm=-17.8;MG interference=-14.5
O=C1CSC(c2cn(-c3ccccc3)nc2-c2cc3ccccc3oc2=O)N1Cc1ccccc1 (stereo not given)	55.1*	3.4	6.3	105.3	-18.1
Cn1nc(CC(=O)NC2CCCCCC2)c2ccccc2c1=O	-2.0	-1.9	4.3	98.6	75.6*	Scp1 confirm=-16.6;MG interference=-15.8
CC1(C)Cc2nc3sc4c(=O)n(CC(N)=O)cnc4c3cc2CO1	-2.1	-1.0	4.6	105.2	-3.6
COc1ccc([N+](=O)[O-])cc1NC(=O)C(C)Sc1nc(-c2ccccc2)cs1 (stereo not given)	-3.3	2.0	0.2	87.4	-17.0
COC(=O)c1ccc(=O)c2nc3/c(=C/O)c(O)cc(=O)c3[nH]c12	4.7	81.0*	100.0*	50.3*	58.2*
Cc1noc(C)c1CSCC(=O)Nc1cc(S(=O)(=O)N2CCCCC2)ccc1OC(C)C	3.2	1.2	-2.6	100.0	-2.8
CCC1(c2ccc(OC)cc2)NC(=O)N(CC(=O)N2CCc3ccccc32)C1=O (stereo not given)	2.1	0.0	2.3	103.0	-7.6
S=c1[nH]c2ccccc2n2c(=S)[nH]nc12	-7.1	-20.3	-0.1	94.7	2.8
Nc1nc2c(Br)ccc(Br)c2cc1C(=O)NCc1cccc2ccccc12	-5.4	2.2	nt	nt	nt
CC(C)(C)c1ccc(OCCNC(=S)Nc2ccccc2)cc1	0.4	1.9	2.2	nt	56.5*	Scp1 confirm=-16.9;MG interference=-11.8
COc1cc(-c2cc(=O)c3c(C)cc(O)cc3o2)cc(OC)c1OC	7.1	-1.6	4.2	96.6	4.7
COc1cc(/C=C(\C#N)C(=O)NC(C)C)ccc1OCc1ccc(C(=O)O)cc1	-5.3	-2.6	-1.0	96.5	6.0
O=C1NC(c2ccccc2)=C(c2ccc3ccccc3n2)C(c2ccccc2)N1 (stereo not given)	-3.6	1.2	-2.2	91.8	58.9*	Scp1 confirm=-10.8;MG interference=-11.8
Cc1ccc(OCC(=O)N2N=C(c3ccncc3)CC2(O)C(F)(F)F)cc1C (stereo not given)	0.1	0.8	-1.1	nt	102.7*	Scp1 confirm=-1.3;MG interference=-8.5
CC(C)c1ccc(NC(=O)c2cc([N+](=O)[O-])ccc2N2CCOCC2)cc1	-17.7	0.8	0.7	105.1	55.0*	Scp1 confirm=-10.8;MG interference=-12.9
O=C1NC[C@@H](Cc2cccc3ccccc23)N(CCC23CC4CC(CC(C4)C2)C3)C1=O	5.1	0.2	3.2	103.3	15.2
CC(=O)Nc1cc2c(c(Cl)c1Cl)-c1ccccc1C2=O	37.1	23.4	5.8	92.9	80.1*	Scp1 confirm=-15.4;MG interference=-12.9
C=CCOc1c(Br)cc(/C=N/n2c(CC)n[nH]c2=S)cc1Br	4.2	0.8	1.6	91.3	71.6*	Scp1 confirm=-16.9;MG interference=-16.4
